HSF1 inhib – HSF1 inhibition; NIH3T3-HGL HSE-luciferase, MG132-induced, luminescence 8 h; active compounds read low; hit rate 0.77% among 300,000; activity change, negative = inhibition, % at 7.5 µM (by protocol); AID 2098;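 active = more than half of replicate wells show activity change below -50%, luminescence cut by over half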;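 note: luciferase reports HSF-1 transcriptional activity via heat shock element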
Lmaj promast – inhibitors of Leishmania major promastigote growth; inhibition, % at 10 µM; AID 1063; Leishmania major promastigotes, resazurin fluorescence viability; hit rate 9% among 200,000; in the data active = inhibition above about 50%;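 note: promastigotes grown with compound for 44 hours at 28 °C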
HSF-1 act – increases HSF-1 driven luciferase reporter signal; NIH3T3-HGL HSF-1 luciferase reporter, MG132, 8 h; 100% = twice DMSO control signal; activation, % at 9 µM; hit rate 1.7% among 300,000; AID 504408;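 active = mean replicate activation of at least 50% with a set share of replicates each reaching 50%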
Hsp70 act – transcriptional activators of Hsp70; HeLa Hsp70 promoter luciferase reporter, luminescence; scaled: vehicle 0, proteasome-inhibitor control 100%; hit rate 0.04% among 200,000; activation, % at 10 µM; AID 1203;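 active = activation above the mean across all tested compounds plus 3 SD, cutoff set per campaign, cut at about 5.5% in these data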
T cruzi repl – T. cruzi replication inhibition; T. cruzi beta-gal in NIH3T3, luminescence, 90 h; inhibition, % (no concentration beside the values); hit rate 1.4% among 300,000; AID 1885;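 active = mean inhibition across valid replicates above about 55%, limit read from the data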;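 note: signal also drops with host cell toxicity which is not excluded here; higher percent means less beta-gal luminescence so fewer parasites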
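Assay system: NIH/3T3 host cells with β-galactosidase reporter T. cruzi; input: 5,000 host fibroblasts per well; compound: single 50 nL compound addition per well in DMSO; timing: ≥90 h infection period, 3 h prior cell attachment; measured by: GalScreen β-gal luminescence, detergent lysis, 60 min; evaluation: percent inhibition of parasite-derived β-gal signal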
Large screens that a line does not name were inactive. The sample as a whole holds a higher share of hits than the screen did.

Cc1cc(OCC(=O)Nc2ccc(S(=O)(=O)NC3=NCCCCC3)cc2)c(C(C)C)cc1Cl	Lmaj promast 71
O=C(CN(C(=O)c1csnn1)c1ccccc1Cl)NC1CCCC1	none (no result: Lmaj promast, Hsp70 act)
CCc1cccc(C)c1NC(=O)CN(C)Cc1cccc(F)c1	none
O=C(COC(=O)/C=C/c1ccc(Br)o1)NCCCN1CCCC1=O	HSF-1 act 65
COC(=O)C1CCN(C(=O)C2CCC(=O)N(CCc3cccc(F)c3)C2)CC1 (stereo not given)	none (no result: Lmaj promast, Hsp70 act)
Cc1cccc(OCC(=O)Nc2ccc3c(C)cc(=O)oc3c2)c1	none
COc1ccc(/C=C/C(=O)Nc2cc(C(F)(F)F)ccc2Cl)cc1OC	none
CC(C)[C@H](N)c1nnc(SCc2ccc(Cl)cc2)o1	none
CC[n+]1c(/C=C/Nc2ccccc2)oc2ccc(OC)cc21	none
O=C(CNC(=O)c1ccc(Cl)cc1)NC(CO)c1ccccc1 (stereo not given)	none (no result: Lmaj promast, Hsp70 act)
COc1ccccc1-n1cc(CN2CCCC(CO)(Cc3cccc(Cl)c3)C2)cn1 (stereo not given)	T cruzi repl inconclusive
O=C1N(CCCCN2C(=O)C3(OCCO3)c3ccccc32)c2ccccc2C12OCCO2	Lmaj promast 59.5
O=[N+]([O-])c1cccc(/C=N/Nc2nc(N3CCOCC3)nc(N3CCOCC3)n2)c1	Lmaj promast 73
Cc1onc(-c2ccccc2)c1C(=O)N/N=C/c1cccc(O)c1	HSF-1 act 66.5
CCN(CC)S(=O)(=O)c1cccc(NC(=O)c2cncc(Br)c2)c1	Lmaj promast 98.9
O=C(c1ccccc1)c1c[nH]c(C(=O)C(Cl)(Cl)Cl)c1	Lmaj promast 87
COc1cccc(C2CC(c3ccc(C)cc3)n3ncnc3N2)c1 (stereo not given)	none
CC(C)CC(/C(O)=C(\C#N)c1nc2ccccc2[nH]1)N1C(=O)c2ccccc2C1=O (stereo not given)	Lmaj promast 65, HSF-1 act 75
Nc1c(Cl)ncnc1N/N=C/c1ccccn1	Lmaj promast 100 (no result: HSF1 inhib, HSF-1 act, T cruzi repl)
COCC(=O)Nc1cc(C)cn(Cc2c(F)cccc2Cl)c1=O	none (no result: Lmaj promast, Hsp70 act)
Cc1cc(C)cc(Cn2ncc(Cl)c(Cl)c2=O)c1	HSF-1 act 117
CCc1ccc(S(=O)(=O)/N=C2\C=C(Nc3ccc(C(=O)O)cc3)C(=O)c3ccccc32)cc1	none (no result: Lmaj promast, Hsp70 act)
CC(C)Oc1ccc(C(CC(=O)NCc2ccco2)c2ccccc2)cc1 (stereo not given)	Lmaj promast 67 (no result: HSF1 inhib, HSF-1 act, T cruzi repl)
CSCCC(NC(=O)c1ccccc1Cl)C(=O)N(C)CC(=O)Nc1ccc(N2CCOCC2)cc1 (stereo not given)	none (no result: Lmaj promast, Hsp70 act)
Cc1cc(C(=O)CN2C(=O)NC(c3ccccc3)(c3ccccc3)C2=O)c(C)n1Cc1ccco1	Lmaj promast 52, T cruzi repl inconclusive
NS(=O)(=O)c1ccc(CNC(=O)Cc2ccccc2[N+](=O)[O-])cc1	none (no result: Lmaj promast, Hsp70 act)
CN(C)S(=O)(=O)c1cccc(NC(=O)c2cncc(Br)c2)c1	Lmaj promast 88.0
Cc1cc(C)cc(NC(=S)N2C3CCCC2CC(NC(=O)C2CC2)C3)c1 (stereo not given)	none (no result: Lmaj promast, Hsp70 act)
O=C(/C=C/c1ccccc1)NNc1ccc(Cl)cc1	Lmaj promast 99.5
CN(C)C(CNC(=O)c1cccc(OC(F)F)c1)c1ccco1 (stereo not given)	Lmaj promast 59.1
COc1ccccc1NS(=O)(=O)c1ccc(O)c(NC(=S)NCC2CCCO2)c1 (stereo not given)	none (no result: Lmaj promast, Hsp70 act)
COc1cc(C2NC(=O)NC(C)=C2C(C)=O)ccc1O (stereo not given)	none (no result: Lmaj promast, Hsp70 act)
Cc1ccc(Sc2ccc(NC(=O)CCl)cc2)c(C)c1	Lmaj promast 97, HSF-1 act 76
O=[N+]([O-])c1ccc(/C=C/c2ccncc2)cc1	T cruzi repl 65 (no result: Lmaj promast, Hsp70 act)
COc1cccc(NC(=O)NC2(C(F)(F)F)Oc3ccccc3O2)c1	HSF-1 act 67
Cc1cc(Cl)ccc1OCC(=O)NN1C(=O)C2C3C=CC(C3)C2C1=O (stereo not given)	none
O=C(Nc1ccccn1)C(=O)N1CCCCC1	none
COc1ccc(S(=O)(=O)NCC(c2cccnc2)N2CCN(Cc3ccccc3)CC2)cc1C (stereo not given)	T cruzi repl 57 (no result: Lmaj promast, Hsp70 act)
CN(CC(=O)Nc1ccccc1Br)C(=O)c1cccn1C	HSF1 inhib -67, T cruzi repl inconclusive (no result: Lmaj promast, Hsp70 act)
CC1(C)Cc2c(sc3c2c(=N)n(Cc2ccco2)c(=O)n3Cc2ccccc2)CO1	Lmaj promast 82.3

Source: PubChem (several laboratories)
